Structures are written as SMILES. Values after ≈ are worked out from the molar mass of the structure shown.

What is called IC50 is the point on the concentration scale where inhibition reaches its midpoint. Read a low IC50 as greater potency in that assay. For orientation: GI50 means the concentration giving 50% growth inhibition.

The nature of data set [1]: Cytotoxicity against human BC1 cells. The class given is functional, cell-based.
Another data set relates to KB. Kind of data set: Cytotoxicity against human KB cells. The class given is functional, cell-based.
In a further data set the test system is NCI-H187. Put plainly: Cytotoxicity against human NCI-H187 cells. The class given is functional, cell-based.
A further data set deals with NCI-H460. Put plainly: Cytotoxicity against human NCI-H460 cells after 48 hrs by SRB assay. To be noted: NCI-H460, 48 h. It counts as functional. The essentials:
(§1)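 Cells kept in RPMI-1640 with 5% heat-inactivated FBS at 37 °C and 5% CO2, used in exponential growth at >90% viability (Trypan blue). Seeded per well: MCF-7 and NCI-H460 5 × 10³, A375-C5 7.5 × 10³, HL-60 1 × 10⁴. After 24 h, serial dilutions (0–150, where possible) were given for 48 h; DMSO ≤0.25%. Plates were TCA-fixed (10% adherent, 16.7% HL-60), SRB-stained and read at 510 nm. GI50 taken from curves; mean ± SE, ≥3 experiments; doxorubicin as positive control.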

Data set [2] in a line: Cytotoxicity against human A375-C5 cells after 48 hrs by SRB assay. The class given is functional. As to conditions: A375-C5, 48 h. The essentials: as §1
On the technique in general: In SRB staining, fixed cells bind dye roughly in proportion to their protein.

Another data set deals with MCF7. Kind of data set: Cytotoxicity against human MCF7 cells after 48 hrs by SRB assay. The class given is functional. As to conditions: MCF7, 48 h. The essentials:
as §1

A short description of data set [3]: Partition coefficient, log Kp of the compound in micelle-HEPES buffer at pH 7.4. The class given is physicochemical.
Data set [4] in a line: Partition coefficient, log Kp of the compound in liposome-HEPES buffer at pH 7.4. As to conditions: artificial membrane. The class given is physicochemical.
A further data set deals with HL-60. Put plainly: Cytotoxicity against human HL60 cells after 48 hrs by SRB assay. To be noted: HL-60, 48 h. It counts as functional. The essentials: as §1
Another data set deals with L1210. Kind of data set: Cytotoxicity against mouse L1210 cells. The class given is functional, cell-based.
A short description of data set [5]: Cytotoxicity against Drosophila melanogaster S2 cells. It counts as functional, cell-based.
In a further data set the test system is HCT-116. Put plainly: Cytotoxicity against human HCT116 cells. The class given is functional, cell-based.
The subject of the next data set is SGC-7901. Put plainly: Cytotoxicity against human SGC7901 cells. The class given is functional, cell-based.
The next data set deals with SMMC-7721. Put plainly: Cytotoxicity against human SMMC7721 cells. The class given is functional, cell-based.

`CC(C)=CCc1c(O)cc2oc3cc(O)c4c(c3c(=O)c2c1O)CCC(C)(C)O4`: the values for the IC50 (in [1]; in the data set with KB; with NCI-H187) were 3.9 µg/mL (≈ 9.84 µM), 3.9 µg/mL and 3.9 µg/mL (≈ 9.84 µM), respectively.
In the case of `COc1c2c(cc3c(=O)c4ccccc4oc13)OC(C)(C)CC2`, the GI50 with NCI-H460 is 47.3 µM; in data set [2], 42.5 µM; in the data set with MCF7 it was 45.1 µM; with HL-60, 31.8 µM. For the same compound, the results for the “log Kp” value in data set [3] and in [4] were 3.88 and 3.92, respectively.
On to `COc1cc2c(c3oc4ccccc4c(=O)c13)OC(C)(C)CC2`, for which the GI50 in [2] is greater than 100 µM; in the data set with MCF7, greater than 100 µM; in the data set with HL-60, 30.9 µM. Also, the “log Kp” value in data set [3] amounted to 3.46; in data set [4], 3.08.
For `CC1(C)C=Cc2ccc3c(=O)c4ccccc4oc3c2O1`, the GI50 came to 32.9 µM in the data set with NCI-H460, 6.2 µM in data set [2], 13.3 µM with MCF7 and 3.2 µM with HL-60. Also, the “log Kp” value was 3.5 in data set [3] and 3.42 in [4].
The compound `COc1ccc2c(=O)c3c(OC)c4c(c(OC)c3oc2c1OC)OC(C)(C)C=C4` displayed an IC50 with L1210 of 4.23 µg/mL (≈ 10.6 µM).
In turn, `COc1cc(OC)c2c(=O)c3c(O)c4c(c(OC)c3oc2c1OC)OC(C)(C)C=C4` had an IC50 in the data set on L1210 of 3.51 µg/mL (≈ 8.47 µM).
Take `CC1(C)C=Cc2c(cc3c(=O)c4ccccc4oc3c2O)O1`: the GI50 with NCI-H460 is greater than 150 µM; in data set [2] it was greater than 150 µM; with MCF7, 108 µM; in the data set on HL-60, greater than 70 µM. Moreover, the “log Kp” value is recorded as 3.29 in [3] and 3.06 in data set [4].
On to `CC1(C)C=Cc2cc3oc4ccccc4c(=O)c3c(O)c2O1`, for which the GI50 stood at 31.7 µM with NCI-H460, 29.6 µM in [2], 39.6 µM in the data set with MCF7 and 38.9 µM in the data set with HL-60. Besides, the “log Kp” value in data set [3] is 4.15; in data set [4], 4.17.
Compound `CC1(C)CCc2cc3oc4cc(O)cc(O)c4c(=O)c3c(O)c2O1` registered a 50% inhibitory concentration (IC50) in data set [5] of 6.3 µg/mL (≈ 19.2 µM).
In the case of `COc1cc2c(c3oc4ccccc4c(=O)c13)OC(C)(C)C=C2`, the values for the GI50 (in data set [2]; with HL-60) were 69.5 µM and 9.6 µM, respectively. The “log Kp” value came to 3.33 in data set [3] and 3.32 in data set [4].
Consider `CC(C)=CCc1c2c(c3oc4cc(O)c(O)cc4c(=O)c3c1O)C=CC(C)(C)O2` [CUDRATRICUXANTHONE], for which the concentration for half-maximal inhibition (IC50) in the data set on HCT-116, in the data set with SGC-7901 and in the data set on SMMC-7721 was 4.1 µM throughout.
For the compound `CC1(C)C=Cc2c(cc(O)c3c(=O)c4ccccc4oc23)O1`, the GI50 in the data set on NCI-H460 and in the data set on MCF7 was greater than 150 µM each time. Further, the “log Kp” value in data set [3] worked out at 4.02.
Turning to `COc1c2c(cc3oc4ccccc4c(=O)c13)C=CC(C)(C)O2`, the concentration for 50% growth inhibition (GI50) with NCI-H460 is 42.9 µM; in data set [2], 47.4 µM; in the data set on HL-60, 9.6 µM. Further, the “log Kp” value in [3] was 3.76; in data set [4], 3.54.
In the case of `CC1(C)CCc2c(cc3oc4ccccc4c(=O)c3c2O)O1`, in data set [3], the “log Kp” value turned out to be 4.32.
For the compound `COc1c2c(cc3c(=O)c4ccccc4oc13)C=CC(C)(C)O2`, the GI50 (in the data set with NCI-H460; in data set [2]; in the data set with MCF7) was greater than 150 µM throughout. Also, the “log Kp” value in [3] is 3.83; in data set [4], 3.88.
As to `CC1(C)CCc2cc(O)c3c(=O)c4ccccc4oc3c2O1`, the GI50 (in the data set with NCI-H460; in [2]; in the data set on MCF7; in the data set with HL-60) was greater than 50 µM throughout. Besides, the “log Kp” value in [3] was 4.28.
For `CC1(C)C=Cc2c(ccc3oc4ccccc4c(=O)c23)O1`, the GI50 came to 44.5 µM in the data set on NCI-H460, 37.9 µM in [2], 50.9 µM in the data set on MCF7 and 36.7 µM in the data set with HL-60. Besides, the “log Kp” value in [3] is 4.1; in data set [4], 4.14.
Turning to `COc1c2c(cc3oc4ccccc4c(=O)c13)CCC(C)(C)O2`, the GI50 was greater than 150 µM in the data set on NCI-H460, greater than 150 µM in data set [2] and 37.6 µM with HL-60. Further, the “log Kp” value in data set [3] worked out at 3.58; in data set [4], 3.09.
Consider `CC1(C)CCc2cc3oc4ccccc4c(=O)c3c(O)c2O1`, for which the GI50 in the data set with NCI-H460 was greater than 150 µM; in [2], greater than 150 µM; with MCF7, greater than 150 µM; with HL-60, 26.1 µM. For the same compound, the results for the “log Kp” value in data set [3] and in [4] were 3.88 and 3.96, respectively.
Consider `COc1cccc2c1C(=O)c1c(O)c3c(c(O)c1C2=O)C[C@@](O)(C(=O)CO)C[C@@H]3O[C@H]1C[C@H](N)[C@H](O)[C@H](C)O1` [DOXORUBICIN], for which growth in the data set on HL-60 was halved (GI50) at 0.028 µM. This lies in the double-digit nanomolar range.
As for `CC1(C)C=Cc2c(cc3oc4ccccc4c(=O)c3c2O)O1`, the GI50 in the data set with NCI-H460 and with MCF7 was greater than 150 µM throughout. Further, the “log Kp” value in [3] is 4.06.
With `COc1c2c(cc3c(=O)c4ccccc4oc13)OC(C)(C)C=C2`, the figures for the “log Kp” value in [3] and in data set [4] were 4.07 and 3.94, respectively. Further, in the data set with HL-60, the GI50 came out at 11.8 µM.
The compound `COc1c(O)cc2c(=O)c3c(O)c4c(cc3oc2c1CC=C(C)C)OC(C)(C)C=C4` [MANGLEXANTHONE] yielded an IC50 with KB of 1.9 µM.
For the compound `CC1(C)CCc2c(cc(O)c3c(=O)c4ccccc4oc23)O1`, the “log Kp” value in [3] is on record as 4.27.
In the case of `CC1(C)C=Cc2cc(O)c3c(=O)c4ccccc4oc3c2O1`, the GI50 in data set [2] was greater than 100 µM; in the data set with HL-60 it was 6.4 µM. Besides, in data set [3], the “log Kp” value is given as 4.08.
